One data set has as its target T1, D(4) dopamine receptor (Rattus norvegicus, UniProt P30729).
T1 sequence (P30729 whole entry): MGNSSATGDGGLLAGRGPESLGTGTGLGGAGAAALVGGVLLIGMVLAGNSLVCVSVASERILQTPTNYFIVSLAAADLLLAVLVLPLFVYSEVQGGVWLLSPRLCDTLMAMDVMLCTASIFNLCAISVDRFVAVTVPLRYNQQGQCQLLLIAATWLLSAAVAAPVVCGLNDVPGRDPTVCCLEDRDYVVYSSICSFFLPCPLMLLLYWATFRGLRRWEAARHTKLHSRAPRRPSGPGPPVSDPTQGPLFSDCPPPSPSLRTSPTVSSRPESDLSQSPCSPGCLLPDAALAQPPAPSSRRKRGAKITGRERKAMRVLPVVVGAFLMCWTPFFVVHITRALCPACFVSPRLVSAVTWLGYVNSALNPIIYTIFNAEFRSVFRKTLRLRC

The target of data set [1] is T2, 5-hydroxytryptamine receptor 2C (Homo sapiens, UniProt P28335).
T2 sequence (P28335 whole entry): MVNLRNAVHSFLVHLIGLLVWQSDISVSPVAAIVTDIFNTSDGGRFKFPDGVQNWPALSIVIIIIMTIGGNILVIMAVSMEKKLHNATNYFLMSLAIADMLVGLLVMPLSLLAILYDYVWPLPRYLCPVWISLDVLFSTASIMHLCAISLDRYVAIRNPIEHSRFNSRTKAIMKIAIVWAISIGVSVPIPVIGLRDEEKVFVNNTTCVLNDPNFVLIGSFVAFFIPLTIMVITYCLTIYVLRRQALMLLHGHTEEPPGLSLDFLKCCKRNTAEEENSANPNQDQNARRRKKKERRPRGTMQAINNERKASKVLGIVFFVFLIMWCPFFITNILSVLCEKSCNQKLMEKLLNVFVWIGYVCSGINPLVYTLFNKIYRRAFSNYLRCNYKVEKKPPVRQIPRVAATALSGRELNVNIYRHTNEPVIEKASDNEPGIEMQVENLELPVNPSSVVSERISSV
The data set is described as follows: Displacement of [3H]-mesulergine from human 5-HT2C receptor by liquid scintillation counting method. The conditions noted are these: for inhibition (INH): human. An outline of the steps:
(§1)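 Binding assays run by the NIMH Psychoactive Drug Screening Program (PDSP) using its previously reported methods and radioligands. Affinity is given as Ki.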

The target of a further data set is Histamine H1 receptor (Homo sapiens, UniProt P35367). The data set is described as follows: Displacement of [3H]-pyrilamine from human histamine H1 receptor by liquid scintillation counting method. An outline of the steps:
as §1

Data set [2] has as its target D(2) dopamine receptor (Homo sapiens) (UniProt P14416). The data set is described as follows: Displacement of [3H]-N-methylspiperone from human dopamine D2 receptor by liquid scintillation counting method. More on the design: concentration or dose not given beside the values. Particulars: concentration not given here. An outline of the steps: as §1
Data set [3] addresses T3, 5-hydroxytryptamine receptor 1A (Homo sapiens) (UniProt P08908).
T3 sequence (whole entry): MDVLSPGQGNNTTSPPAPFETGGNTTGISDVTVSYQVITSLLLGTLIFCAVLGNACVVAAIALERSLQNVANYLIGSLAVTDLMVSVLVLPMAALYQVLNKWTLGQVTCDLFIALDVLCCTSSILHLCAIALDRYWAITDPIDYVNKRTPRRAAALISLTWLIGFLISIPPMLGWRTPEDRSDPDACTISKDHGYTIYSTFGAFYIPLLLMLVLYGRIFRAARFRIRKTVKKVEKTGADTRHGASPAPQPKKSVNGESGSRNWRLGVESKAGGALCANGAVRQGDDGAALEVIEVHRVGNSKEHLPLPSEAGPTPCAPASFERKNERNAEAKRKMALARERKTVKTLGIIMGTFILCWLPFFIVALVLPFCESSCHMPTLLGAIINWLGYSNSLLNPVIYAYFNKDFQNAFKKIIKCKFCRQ
The data set is described as follows: Displacement of [3H]-8-OH-DPAT from human 5-HT1A receptor by liquid scintillation counting method. The conditions noted are these: concentration not given here. In outline: as §1

Data set [4] addresses 5-hydroxytryptamine receptor 2A (Homo sapiens, UniProt P28223). The data set is described as follows: Displacement of [3H]-ketanserin from human 5-HT2A receptor by liquid scintillation counting method. The conditions noted are these: for inhibition: concentration not given here. In outline: as §1
For data set [5], the target named is 5-hydroxytryptamine receptor 7 (Homo sapiens) (UniProt P34969). The data set is described as follows: Displacement of [3H]-LSD from human 5-HT7 receptor by liquid scintillation counting method. Particulars: concentration not given here. In outline:
as §1

The target of data set [6] is 5-hydroxytryptamine receptor 2B (Homo sapiens, UniProt P41595). The data set is described as follows: Displacement of [3H]-LSD from human 5-HT2B receptor by liquid scintillation counting method. In outline: as §1
Data set [7] has as its target D(3) dopamine receptor (Homo sapiens) (UniProt P35462). The data set is described as follows: Displacement of [3H]-N-methylspiperone from human dopamine D3 receptor by liquid scintillation counting method. Particulars: concentration not given here. In outline: as §1

D(2) dopamine receptor (Homo sapiens), sequence (P14416 whole entry): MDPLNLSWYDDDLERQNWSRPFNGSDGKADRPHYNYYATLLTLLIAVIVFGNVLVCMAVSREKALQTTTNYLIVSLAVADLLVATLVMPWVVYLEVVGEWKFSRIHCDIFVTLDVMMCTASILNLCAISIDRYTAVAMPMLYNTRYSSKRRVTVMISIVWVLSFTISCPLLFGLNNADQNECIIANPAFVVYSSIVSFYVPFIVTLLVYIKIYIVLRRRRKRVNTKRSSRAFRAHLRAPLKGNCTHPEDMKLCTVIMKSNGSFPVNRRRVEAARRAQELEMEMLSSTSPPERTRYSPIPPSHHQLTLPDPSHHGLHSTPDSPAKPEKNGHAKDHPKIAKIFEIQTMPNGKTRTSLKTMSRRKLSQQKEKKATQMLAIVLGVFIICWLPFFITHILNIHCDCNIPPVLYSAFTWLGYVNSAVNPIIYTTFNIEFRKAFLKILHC
Histamine H1 receptor, sequence (P35367 whole entry): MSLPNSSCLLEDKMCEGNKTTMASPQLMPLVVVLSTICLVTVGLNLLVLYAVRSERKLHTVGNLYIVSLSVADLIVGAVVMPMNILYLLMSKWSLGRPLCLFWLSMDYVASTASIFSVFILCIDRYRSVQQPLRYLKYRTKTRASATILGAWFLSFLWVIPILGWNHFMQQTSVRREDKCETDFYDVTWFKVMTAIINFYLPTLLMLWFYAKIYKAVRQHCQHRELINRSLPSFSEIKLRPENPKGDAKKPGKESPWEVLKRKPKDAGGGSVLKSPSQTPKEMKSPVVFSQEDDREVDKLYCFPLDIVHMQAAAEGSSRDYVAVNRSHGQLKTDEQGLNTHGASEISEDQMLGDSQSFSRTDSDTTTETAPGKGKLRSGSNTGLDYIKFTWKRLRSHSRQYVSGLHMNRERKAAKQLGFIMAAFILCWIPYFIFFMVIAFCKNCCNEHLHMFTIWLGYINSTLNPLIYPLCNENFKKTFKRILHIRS
5-hydroxytryptamine receptor 2A, sequence (P28223 whole entry): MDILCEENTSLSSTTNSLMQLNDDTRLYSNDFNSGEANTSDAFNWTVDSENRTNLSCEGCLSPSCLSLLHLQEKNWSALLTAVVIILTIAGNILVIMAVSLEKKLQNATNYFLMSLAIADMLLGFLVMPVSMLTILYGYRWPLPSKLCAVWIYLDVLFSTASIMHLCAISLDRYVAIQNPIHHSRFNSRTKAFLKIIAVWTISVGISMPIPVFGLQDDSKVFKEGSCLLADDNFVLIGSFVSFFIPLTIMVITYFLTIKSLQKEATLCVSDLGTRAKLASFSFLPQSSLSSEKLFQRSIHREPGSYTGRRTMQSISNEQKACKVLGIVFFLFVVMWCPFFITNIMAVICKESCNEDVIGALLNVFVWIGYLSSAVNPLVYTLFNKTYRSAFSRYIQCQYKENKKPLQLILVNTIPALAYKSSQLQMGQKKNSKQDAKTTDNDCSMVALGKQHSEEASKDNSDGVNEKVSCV
5-hydroxytryptamine receptor 2B, sequence (P41595 whole entry): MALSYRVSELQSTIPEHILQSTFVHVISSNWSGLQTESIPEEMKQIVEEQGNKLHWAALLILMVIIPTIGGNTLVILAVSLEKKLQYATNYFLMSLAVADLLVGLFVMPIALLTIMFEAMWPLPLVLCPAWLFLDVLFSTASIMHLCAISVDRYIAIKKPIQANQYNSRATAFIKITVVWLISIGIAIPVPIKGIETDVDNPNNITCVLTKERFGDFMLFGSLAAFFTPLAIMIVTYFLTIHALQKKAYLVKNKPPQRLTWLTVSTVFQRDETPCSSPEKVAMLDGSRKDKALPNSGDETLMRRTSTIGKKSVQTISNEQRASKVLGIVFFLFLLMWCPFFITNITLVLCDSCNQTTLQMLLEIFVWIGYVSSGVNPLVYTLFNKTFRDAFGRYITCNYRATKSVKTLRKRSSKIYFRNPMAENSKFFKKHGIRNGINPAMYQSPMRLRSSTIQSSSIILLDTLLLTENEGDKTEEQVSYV
5-hydroxytryptamine receptor 7 (Homo sapiens), sequence (P34969 whole entry): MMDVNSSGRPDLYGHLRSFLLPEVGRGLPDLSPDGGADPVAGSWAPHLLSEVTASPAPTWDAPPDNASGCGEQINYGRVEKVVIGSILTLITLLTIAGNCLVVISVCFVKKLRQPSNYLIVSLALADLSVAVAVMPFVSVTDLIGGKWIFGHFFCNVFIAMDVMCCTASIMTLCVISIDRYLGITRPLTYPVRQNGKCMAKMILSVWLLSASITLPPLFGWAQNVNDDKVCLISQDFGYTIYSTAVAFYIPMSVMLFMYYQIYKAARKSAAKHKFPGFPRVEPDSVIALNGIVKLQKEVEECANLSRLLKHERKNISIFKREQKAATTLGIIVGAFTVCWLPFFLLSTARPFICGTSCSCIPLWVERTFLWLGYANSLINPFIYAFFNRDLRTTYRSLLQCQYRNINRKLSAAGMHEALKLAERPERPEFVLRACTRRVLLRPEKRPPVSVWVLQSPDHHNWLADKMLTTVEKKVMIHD
D(3) dopamine receptor (Homo sapiens), sequence (P35462 whole entry): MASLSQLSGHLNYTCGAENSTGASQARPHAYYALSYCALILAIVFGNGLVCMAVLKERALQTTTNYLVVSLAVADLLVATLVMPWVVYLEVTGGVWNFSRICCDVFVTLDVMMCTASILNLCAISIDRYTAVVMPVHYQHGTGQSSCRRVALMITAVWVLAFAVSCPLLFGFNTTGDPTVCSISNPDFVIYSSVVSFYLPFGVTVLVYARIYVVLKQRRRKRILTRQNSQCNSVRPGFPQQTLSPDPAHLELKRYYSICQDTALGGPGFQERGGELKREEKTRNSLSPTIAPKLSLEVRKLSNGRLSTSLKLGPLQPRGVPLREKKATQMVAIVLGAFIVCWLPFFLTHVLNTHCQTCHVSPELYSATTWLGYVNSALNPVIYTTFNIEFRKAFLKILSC

As to `O=C(CCCN1CCCc2ccccc2C1)c1ccc(Cl)cc1`, the affinity on D(4) dopamine receptor, expressed as Ki, was 0.442 µM.
Take `O=C1c2ccc(F)cc2CC1CCN1CCc2ccccc2C1` (centres undefined): the Ki at D(4) dopamine receptor amounted to 0.251 µM. Further, in [1], the “inhibition (INH)” value was < 50%.
`C1=C(CCN2CCc3ccccc3C2)CCc2ccccc21` gave a Ki at D(4) dopamine receptor of 0.14 µM.
`Clc1cccc2c1CN(CCCCc1nc3ccccc3s1)CC2` came in with a Ki on D(4) dopamine receptor of 0.129 µM.
In the case of `O=C1Cc2cc(C(=O)CCCN3CCc4ccccc4C3)ccc2N1`, the Ki on D(4) dopamine receptor is 3.34 µM. The “inhibition (INH)” value on Histamine H1 receptor is on record as < 50%.
`O=C1c2ccccc2CC1CCN1CCc2ccccc2C1` (centres undefined) came in with a Ki on D(4) dopamine receptor of 1.1 µM.
For the compound `CC1(C)CC(=O)N(CCCCN2CCc3ccccc3C2)C(=O)C1.Cl`, the inhibition in [2], in [3], in data set [4] and in [5] was < 50% each time. Besides, the “inhibition (INH)” value (in data set [6]; in data set [1]; on Histamine H1 receptor) was < 50% throughout.
On D(4) dopamine receptor, `O=C1c2ccc(Cl)cc2CC1CCN1CCc2ccccc2C1` (centres undefined) gave a Ki of 0.05 µM.
Consider `C1=C(CCN2CCc3ccccc3C2)Cc2ccccc21`, for which the inhibition in [2] was < 50%. For the same compound, the inhibitory constant (Ki) at D(4) dopamine receptor worked out at 0.194 µM. Moreover, the “inhibition (INH)” value (in [1]; at Histamine H1 receptor) was < 50% throughout.
Regarding `O=C(CCCN1CCCc2ccccc21)c1ccc(Cl)cc1`, the inhibition in data set [7], in [2], in data set [3], in data set [4] and in data set [5] was < 50% throughout. For the same compound, the “inhibition (INH)” value (in data set [6]; on Histamine H1 receptor) was < 50% throughout.
With `c1ccc2c(c1)CCN(CCCc1nc3ccccc3s1)C2`, the inhibition in data set [2] was < 50%. In addition, the inhibition constant (Ki) on D(4) dopamine receptor was 0.041 µM.
`O=C(CCCN1CCc2ccccc2CC1)c1ccc(Cl)cc1` came in with an inhibition constant (Ki) at D(4) dopamine receptor of 0.082 µM.
With `Cl.Cl.c1ccc2c(c1)CCN(CCCc1nc3ccccc3[nH]1)C2`, the results for the Ki (on D(4) dopamine receptor; in data set [4]; in data set [1]) were 0.127 µM, > 10 µM and > 10 µM, respectively. Moreover, the “inhibition (INH)” value in data set [6] is < 50%.
For `COc1cc2c(cc1OC)CN(CCCCc1nc3cc(Cl)ccc3s1)CC2`, the Ki at D(4) dopamine receptor amounted to 0.272 µM.
Consider `Clc1ccc2sc(CCCCN3CCC4CCCCC4C3)nc2c1` (centres undefined), for which the inhibition constant (Ki) on D(4) dopamine receptor is 0.037 µM.
Consider `Cl.Clc1ccc(C(=CCCN2CCc3ccccc3C2)c2ccc(Cl)cc2)cc1`, for which the inhibition in data set [2], in [3] and in data set [4] was < 50% in each case. In data set [6], the “inhibition (INH)” value is listed as < 50%.
As to `CC1(C)CC(=O)N(CCCCN2Cc3ccccc3C2)C(=O)C1`, the Ki on D(4) dopamine receptor was > 10 µM.
Consider `Cl.O=C(CCCN1CCCCc2ccccc21)c1ccc(Cl)cc1`, for which the inhibition in data set [7], in data set [2], in data set [3], in data set [4] and in data set [5] was < 50% throughout. Moreover, the “inhibition (INH)” value (in [6]; in data set [1]; at Histamine H1 receptor) was < 50% in each case.

The values are drawn from ChEMBL document CHEMBL3862017, “Synthesis and evaluation of the structural elements in alkylated tetrahydroisoquinolines for binding to CNS receptors” (Bioorg Med Chem, 2016).
